The molecules below were run on α-amylase (assay: α-Amylase inhibition assay). Details: at a concentration of 100 µM, mean ± SD.
Format: biochemical

For `C[C@H]1O[C@H](O[C@H]2[C@H](O)[C@@H](O)[C@@H](O[C@H]3[C@H](O)[C@@H](O)C(O)O[C@@H]3CO)O[C@@H]2CO)[C@H](O)[C@@H](O)[C@@H]1N[C@H]1C=C(CO)[C@@H](O)[C@H](O)[C@H]1O` (stereo partly drawn) [Acarbose], the “Inhibition of α-amylase activity (%)” value was 50.1 ± 0.5%.

Each molecule was assayed against T1, α-glucosidase (Saccharomyces cerevisiae, UniProt P53341) (assay: α-Glucosidase kinetic study). Details: Lineweaver–Burk plot; Km increases, Vmax unchanged.
Format: biochemical

T1 sequence (P53341 whole entry): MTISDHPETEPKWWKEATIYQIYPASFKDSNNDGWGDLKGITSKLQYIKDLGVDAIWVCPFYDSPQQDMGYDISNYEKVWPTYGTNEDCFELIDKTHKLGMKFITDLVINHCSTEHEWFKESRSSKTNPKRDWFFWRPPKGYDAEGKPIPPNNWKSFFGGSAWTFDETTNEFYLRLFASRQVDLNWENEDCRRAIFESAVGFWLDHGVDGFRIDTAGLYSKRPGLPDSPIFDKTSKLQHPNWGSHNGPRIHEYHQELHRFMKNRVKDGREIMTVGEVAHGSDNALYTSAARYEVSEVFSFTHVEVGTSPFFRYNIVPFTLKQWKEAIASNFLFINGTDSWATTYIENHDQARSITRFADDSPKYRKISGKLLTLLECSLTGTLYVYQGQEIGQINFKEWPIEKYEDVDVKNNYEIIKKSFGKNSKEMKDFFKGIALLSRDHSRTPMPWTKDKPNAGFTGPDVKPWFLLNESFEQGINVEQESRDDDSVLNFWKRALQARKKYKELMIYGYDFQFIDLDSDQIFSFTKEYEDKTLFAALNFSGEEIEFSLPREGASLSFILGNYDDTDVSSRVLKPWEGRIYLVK

`Nc1c(-c2ccc(Cl)cc2)nc2ncnn2c1-c1ccc(Cl)cc1` [9s, 5,7-Bis(4-chlorophenyl)-[1,2,4]triazolo[1,5-a]pyrimidin-6-amine] was tested, and the Mode of inhibition was “competitive”.

What follows are molecules tested against Saccharomyces cerevisiae α-glucosidase (Saccharomyces cerevisiae, UniProt P53341) (assay: α-Glucosidase inhibition assay). Details: not given.
Format: biochemical

Chain of Saccharomyces cerevisiae α-glucosidase (P53341 whole entry): as above

Going from `Nc1c(-c2ccc(Cl)cc2)nc2ncnn2c1-c1ccc(Cl)cc1` [9s, 5,7-Bis(4-chlorophenyl)-[1,2,4]triazolo[1,5-a]pyrimidin-6-amine] to `COc1ccc(-c2c(N)c(-c3ccc(Cl)cc3)nc3ncnn23)cc1` [9r, 5-(4-Chlorophenyl)-7-(4-methoxyphenyl)-[1,2,4]triazolo[1,5-a]pyrimidin-6-amine], the IC50 rises from 24.32 ± 0.18 µM to 41.5 ± 0.56 µM (1.7-fold).

`Nc1c(-c2ccccc2)nc2ncnn2c1-c1ccccc1` [9a, 5,7-Diphenyl-[1,2,4]triazolo[1,5-a]pyrimidin-6-amine] and `Nc1c(-c2ccccc2)nc2ncnn2c1-c1ccc(Br)cc1` [9f, 7-(4-Bromophenyl)-5-phenyl-[1,2,4]triazolo[1,5-a]pyrimidin-6-amine] are within 1.5-fold of each other in IC50: 97.02 ± 0.83 µM for the first, 65.09 ± 0.38 µM for the second.

`COc1ccc(-c2nc3ncnn3c(-c3ccccc3)c2N)cc1` [9m, 5-(4-Methoxyphenyl)-7-phenyl-[1,2,4]triazolo[1,5-a]pyrimidin-6-amine] and `COc1ccc(-c2c(N)c(-c3ccccc3)nc3ncnn23)cc1` [9b, 7-(4-Methoxyphenyl)-5-phenyl-[1,2,4]triazolo[1,5-a]pyrimidin-6-amine] are within 1.5-fold of each other in IC50: 72.4 ± 0.98 µM for the first, 70.85 ± 0.27 µM for the second.

Compared with `Cc1ccc(-c2nc3ncnn3c(-c3ccccc3)c2N)cc1` [9h, 7-Phenyl-5-(p-tolyl)-[1,2,4]triazolo[1,5-a]pyrimidin-6-amine], `Nc1c(-c2ccc(Cl)cc2)nc2ncnn2c1-c1ccccc1` [9q, 5-(4-Chlorophenyl)-7-phenyl-[1,2,4]triazolo[1,5-a]pyrimidin-6-amine] is 1.6-fold lower in IC50: 94.52 ± 0.72 µM for the first, 58.11 ± 0.34 µM for the second. The second is the more potent here.

`Cc1ccc(-c2nc3ncnn3c(-c3cccs3)c2N)cc1` [9l, 7-(Thiophen-2-yl)-5-(p-tolyl)-[1,2,4]triazolo[1,5-a]pyrimidin-6-amine] and `Nc1c(-c2ccccc2)nc2ncnn2c1-c1cccs1` [9g, 5-Phenyl-7-(thiophen-2-yl)-[1,2,4]triazolo[1,5-a]pyrimidin-6-amine] are within 1.5-fold of each other in IC50: 151.3 ± 0.56 µM for the first, 140 ± 1.55 µM for the second.

`COc1ccc(-c2nc3ncnn3c(-c3ccc(OC)cc3)c2N)cc1` [9n, 5,7-Bis(4-methoxyphenyl)-[1,2,4]triazolo[1,5-a]pyrimidin-6-amine] and `COc1ccc(-c2nc3ncnn3c(-c3ccc(Cl)cc3)c2N)cc1` [9o, 7-(4-Chlorophenyl)-5-(4-methoxyphenyl)-[1,2,4]triazolo[1,5-a]pyrimidin-6-amine] are within 1.5-fold of each other in IC50: 52.66 ± 0.3 µM for the first, 37.18 ± 0.23 µM for the second.

In the case of `Nc1c(-c2ccccc2)nc2ncnn2c1-c1ccc(Cl)cc1` [9c, 7-(4-Chlorophenyl)-5-phenyl-[1,2,4]triazolo[1,5-a]pyrimidin-6-amine], the IC50 is reported as 56.2 ± 0.68 µM.

What follows are molecules tested against T1, α-glucosidase (assay: Circular dichroism spectroscopy of α-glucosidase secondary structure). Details: CD, α-glucosidase in the presence of 9s.
Outline: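 Far-UV CD spectra (190–240 nm) recorded for yeast α-glucosidase alone and for its complex with the test compound. Spectra were deconvoluted into α-helix, β-sheet, β-turn and random-coil fractions, and the complex was compared with native enzyme.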

In the case of `Nc1c(-c2ccc(Cl)cc2)nc2ncnn2c1-c1ccc(Cl)cc1` [9s, 5,7-Bis(4-chlorophenyl)-[1,2,4]triazolo[1,5-a]pyrimidin-6-amine], the “Random coils content of α-glucosidase” value is reported as 0%.

In the case of `Nc1c(-c2ccc(Cl)cc2)nc2ncnn2c1-c1ccc(Cl)cc1` [9s, 5,7-Bis(4-chlorophenyl)-[1,2,4]triazolo[1,5-a]pyrimidin-6-amine], the “α-Helix content of α-glucosidase” value is reported as 41.2%.

In the case of `Nc1c(-c2ccc(Cl)cc2)nc2ncnn2c1-c1ccc(Cl)cc1` [9s, 5,7-Bis(4-chlorophenyl)-[1,2,4]triazolo[1,5-a]pyrimidin-6-amine], the “β-Turn content of α-glucosidase” value is reported as 51.4%.
